# Source: PubChem (several laboratories)
# Jurkat NFkB inh = inhibitors of the PMA/ionomycin-induced NF-kB reporter in Jurkat cells; 0.53% of 330,000 active; inhibition, % at 4 µM; PMA/ionomycin-induced NF-kB luciferase reporter, luminescence; AID 435003; in the data active = inhibition above about 50%
# VIM-2 inhibitor = blocks Pseudomonas aeruginosa VIM-2 metallo-beta-lactamase | purified VIM-2, nitrocefin hydrolysis, epi-absorbance fluorescence | inhibition, % at 5.6 µM | 0.89% of 290,000 active | AID 1527;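 active = inhibition above the mean of all tested compounds plus 3 SD, cutoff set per screening run, cut at about 7.5% in these data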;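 note: red hydrolysis product quenches plate fluorescence so inhibitors raise well fluorescence; 0% = enzyme with DMSO and 100% = DMSO without enzyme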
# Mdm2 MdmX PPI = inhibitors of human Mdm2/MdmX interaction; O15151+Q00987; SaOS-2 split-luciferase Mdm2/MdmX complementation, luminescence; inhibition, % at 8 µM; 3% of 330,000 active; AID 485346;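 active = inhibition of at least 50% at 8 µM in the primary screen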
# Target sequence (O15151 whole entry, looked up): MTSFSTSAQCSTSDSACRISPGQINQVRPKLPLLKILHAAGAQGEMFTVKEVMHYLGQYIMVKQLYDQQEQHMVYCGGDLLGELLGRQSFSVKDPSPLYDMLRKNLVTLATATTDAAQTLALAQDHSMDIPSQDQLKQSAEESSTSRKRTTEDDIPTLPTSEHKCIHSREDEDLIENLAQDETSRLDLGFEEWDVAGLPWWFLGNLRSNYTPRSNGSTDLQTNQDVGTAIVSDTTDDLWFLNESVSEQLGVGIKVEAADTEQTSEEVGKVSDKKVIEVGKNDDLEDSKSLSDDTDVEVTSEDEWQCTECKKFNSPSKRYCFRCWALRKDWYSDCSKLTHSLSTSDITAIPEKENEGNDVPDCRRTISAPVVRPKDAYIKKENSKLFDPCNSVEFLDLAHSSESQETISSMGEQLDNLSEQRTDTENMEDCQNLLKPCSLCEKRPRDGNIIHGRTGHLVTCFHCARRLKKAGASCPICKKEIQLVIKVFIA
# Target sequence (Q00987 whole entry, looked up): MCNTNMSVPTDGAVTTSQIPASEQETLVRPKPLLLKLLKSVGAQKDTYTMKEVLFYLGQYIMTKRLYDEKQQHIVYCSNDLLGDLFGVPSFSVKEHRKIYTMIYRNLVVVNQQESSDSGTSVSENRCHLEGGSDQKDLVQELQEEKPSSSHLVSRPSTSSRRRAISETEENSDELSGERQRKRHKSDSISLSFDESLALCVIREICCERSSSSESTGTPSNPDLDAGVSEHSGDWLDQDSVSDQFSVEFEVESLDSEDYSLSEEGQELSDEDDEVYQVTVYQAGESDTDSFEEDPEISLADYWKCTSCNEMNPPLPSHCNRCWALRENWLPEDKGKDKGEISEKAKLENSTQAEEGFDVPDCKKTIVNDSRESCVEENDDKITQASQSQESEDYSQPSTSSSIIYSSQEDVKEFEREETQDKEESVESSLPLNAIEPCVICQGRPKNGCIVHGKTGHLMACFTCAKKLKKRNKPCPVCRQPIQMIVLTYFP
# 697 NFkB inh = lowers PMA/ionomycin-induced NF-kB signal in 697 B cells; inhibition, % at 4 µM; AID 435022; 0.33% of 330,000 active; 697 B-cell NF-kB luciferase reporter, 16 h; in the data active = inhibition above about 35%
# aSyn 5UTR inh = MLPCN primary screen, SNCA 5' untranslated region. inhibition, % (tested at 7.5 µM). alpha-synuclein 5'UTR reporter, inhibitor activity. 0.82% of 300,000 active; in the data active = inhibition above about 60%; inconclusive = no clear call, values can overlap the other calls;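 note: H4 neuroglioblastoma cells stably carrying SNCA 5'UTR luciferase fusion; 0% = DMSO wells and 100% = positive control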
# IMP-1 inhibitor = inhibitors of Pseudomonas aeruginosa IMP-1 metallo-beta-lactamase. 0.45% of 290,000 active. inhibition, % at 5.6 µM. purified IMP-1, nitrocefin hydrolysis, epi-absorbance fluorescence;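 active = inhibition above the mean plus 3 SD of all compounds in the same screening run, cut at about 4.5% in these data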;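 note: 0% = IMP-1 with DMSO and 100% = DMSO wells lacking enzyme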
#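 System – purified recombinant IMP-1 beta-lactamase · Input – IMP-1 dispensed at 0.2 nM · Timing – 15 min preincubation plus 25 min reaction at 25 °C · Signal – Epi-absorbance fluorescence, 480 nm excitation, 530 nm emission · Measure – percent IMP-1 inhibition derived from blank-referenced optical density · Controls – Enzyme-plus-DMSO low control, enzyme-free DMSO high control · Replication – singlicate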
# Jurkat NFkB conf = lowers PMA/ionomycin-induced NF-kB signal in Jurkat cells; Jurkat NF-kB luciferase, 16 h; shares compounds with Jurkat NFkB inh; inhibition, % at 4 µM; 27% of 2,700 active;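 active = inhibition reaching about 45% at 4 µM in either replicate, limit read from the data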;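 note: plate controls were PMA/ionomycin stimulated DMSO wells for no effect and unstimulated DMSO wells for full effect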
# 697 NFkB conf = lowers PMA/ionomycin-induced NF-kB signal in 697 B cells; shares compounds with 697 NFkB inh; 697 B-cell NF-kB luciferase, 16 h; inhibition, % at 4 µM; 35% of 2,000 active; AID 449746; in the data active = inhibition mostly above about 28%, no sharp cut-off; inactive = mostly below about 22%
# Mdm2 MdmX conf = human Mdm2/MdmX binding inhibition, confirmed; shares compounds with Mdm2 MdmX PPI; luminescent assay; inhibition, % at 8 µM; 55% of 10,000 active; in the data active = inhibition above about 40%
# Full FLuc ctr = full-length luciferase inhibition in Mdm2/MdmX counter-screen | shares compounds with Mdm2 MdmX PPI | SaOS-2 full-length luciferase counterscreen, luminescence | inhibition, % at 8 µM | 77% of 6,200 active;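 active = mean inhibition at 8 µM reaching about 37%, which flags the compound as non-specific, limit read from the data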;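 note: p53-null SaOS-2 cells with luciferase driven by a doxycycline-inducible promoter; compound on cells about two nights before reading with doxycycline added after day one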
# * hit, by the source's call; i = inactive; ? = inconclusive; . = no result shown. Only some compounds are listed: those with a hit (about 4.7% of all), similar ones and a draw of the others.
SMILES,Jurkat NFkB inh,VIM-2 inhibitor,Mdm2 MdmX PPI,697 NFkB inh,aSyn 5UTR inh,IMP-1 inhibitor,Jurkat NFkB conf,697 NFkB conf,Mdm2 MdmX conf,Full FLuc ctr
CC[n+]1c(/C=C/C=C/c2ccc(N(C)C)cc2)sc2ccccc21,70*,-5,88*,-35,?,-6,20,.,84*,17
CC1=CC2/C=C(\C)CCC(O)C(O)/C=C/C(=O)C23C(=O)NC(CC(C)C)C3C1C (configuration not stated),79*,-4,100*,38*,56,-2,19,-3,100*,51*
O=C1NC(=S)NC(=O)C1=Cc1cccn1-c1ccc(O)cc1,.,-2,.,.,-42,-4,.,.,.,.
COc1cccc(OC)c1C1=NCC(=O)Nc2c1oc1ccc(Br)cc21,56*,-3,70*,-45,?,-2,61*,.,68*,78*
COc1ccc(CNCCc2c[nH]c3ccccc23)c(OC)c1C,27,1,41,3,48,-1,.,.,.,.
CC(=O)c1c(C)n(Cc2ccccc2)c2ccc(O)cc12,3,0,31,0,9,-4,.,.,.,.
CCSC(=O)N1CCCCCC1,-3,.,5,10,.,.,.,.,.,.
CC(=O)OC1CC[C@]2(C#N)[C@H]3CC[C@]4(C)[C@H](C5C=CC(=O)O5)CCC4(O)C3CCC2(O)C1 (some centres not stated),10,-2,11,i,85*,-2,.,-246,.,.
C=C1C(=O)O[C@@H]2C[C@@H](C)[C@@H]3C=CC(=O)[C@@]3(C)[C@@H](O)[C@H]12,99*,.,95*,102*,119*,.,95*,105*,99*,51*
CCOc1cccc(CNCCc2c(C)[nH]c3ccc(OC(F)(F)F)cc23)c1O,66*,-1,98*,-25,113*,0,25,.,85*,30
COC(=O)C(Cc1ccc(N(CCCl)CCCl)cc1)N=Cc1ccccc1O (configuration not stated),51*,-1,93*,-107,27,-4,46,.,83*,59*
CC(=O)OC[C@]12CCC(C)=C[C@H]1O[C@@H]1[C@H](O)[C@@H](OC(C)=O)[C@@]2(C)[C@]12CO2,97*,.,100*,98*,.,.,99*,94*,100*,0
CCC1(c2cccc(O)c2)CCCCN(C)C1 (configuration not stated),-17,.,14,25,.,.,.,.,.,.
O=Cc1cn(Cc2ccccc2F)c2ccccc12,8,0,13,14,52,0,.,.,.,.
O=[N+]([O-])c1ccc(N2CCNCC2)cc1N1CCCCCC1,-3,-3,12,11,17,-2,.,.,.,.
CC1=C2C3OC(=O)C(C)C3CC[C@@]2(C)C=CC1=O (some centres not stated),-3,-5,28,17,-5,-3,.,.,.,.
Cc1ccc(C)c(NC(=O)CCNC(=O)N2C[C@H]3C[C@@H](C2)c2cccc(=O)n2C3)c1,-1,-3,7,11,11,0,.,.,.,.
CCCCCCOC(=O)c1ccccc1N,-52,1,4,-44,-136,0,.,.,.,.
Cc1cc(C)cc(N2C(=O)NC(=O)/C(=C\c3cccn3-c3ccccc3)C2=O)c1,10,-1,18,53*,-9,-2,.,61*,.,.
O=C(COc1ccccc1)N1CCN(CC2CC=CCC2)CC1 (configuration not stated),-7,-1,17,-9,-1,3,.,.,.,.
Cc1[nH]c2ccc(OC(F)(F)F)cc2c1CCNCc1cccc([N+](=O)[O-])c1,20,-2,47,-8,3,-1,.,.,.,.
COc1cc2nc(CN3CC=C(c4ccccc4)CC3)[nH]c(=O)c2cc1OC,59*,.,79*,26,-9,.,52*,.,68*,113*
Cc1cc(N=Nc2ccccc2C)ccc1N,-72,.,-146,-330,-103,.,.,-113,.,.
CC1CN(c2ccc([N+](=O)[O-])cc2Cl)CCN1 (configuration not stated),0,-2,-15,-1,-6,-4,.,.,.,.
CCCOP(=O)(O)c1c([N+](=O)[O-])cc(C(F)(F)F)cc1[N+](=O)[O-] (tested in a mixture with another compound),-28,-1,-12,-35,-58,-3,.,.,.,.
SMILES,Jurkat NFkB inh,VIM-2 inhibitor,Mdm2 MdmX PPI,697 NFkB inh,aSyn 5UTR inh,IMP-1 inhibitor,Jurkat NFkB conf,697 NFkB conf,Mdm2 MdmX conf,Full FLuc ctr
CCOC(=O)c1ccc(N=C(C)c2c(O)[nH]c(=O)[nH]c2=O)cc1,-3,-1,21,1,-41,0,.,.,.,.
CCC(C)n1c(O)c(C(c2ccccn2)c2c(O)n(C(C)CC)c(=S)[nH]c2=O)c(=O)[nH]c1=S (configuration not stated),-8,1,19,-27,20,-2,.,.,.,.
C[C@@H]1O[C@@H](O[C@@H]2C=C3CCC4C(CC[C@]5(C)[C@@H](c6ccc(=O)oc6)CC[C@]45O)[C@@]3(C)CC2)[C@H](O)[C@H](O)[C@H]1O (some centres not stated),100*,.,83*,102*,.,.,97*,99*,81*,49*
CCCCn1c(O)c(C(CC)=NC(C)c2ccccc2)c(=O)[nH]c1=O (configuration not stated),6,-3,18,17,21,0,.,.,.,.
CCCCCn1c(N)c(C(=O)NCCN2CCOCC2)c2nc3ccccc3nc21,4,-2,40,9,6,-5,.,.,.,.
CN(C)c1ccc(C(=O)N/N=C/C23CC[C@@H](O)CC2(O)CC[C@@H]2[C@@H]3CCC3(C)C(C4=CC(=O)OC4)CCC23O)cc1 (some centres not stated),-11,-6,41,i,95*,-4,.,-314,.,.
COc1ccc(-c2cc(=Nc3ccccc3)c3cc(C)ccc3o2)cc1,-155,-2,-94,-188,-100,-1,-140,.,.,.
C[C@@H]1O[C@@H](O[C@H]2C[C@@H](O)[C@]3(CO)[C@H]4[C@H](O)C[C@]5(C)[C@@H](C6COC(=O)C6)CC[C@]5(O)[C@@H]4CC[C@]3(O)C2)[C@H](O)[C@H](O)[C@H]1O (some centres not stated),96*,-3,58*,-403,115*,-4,72*,-496,67*,27
C/C=C(\C)C(=O)N[C@@H](c1ccccc1)[C@@H](O)C(=O)O[C@H]1C[C@@]2(O)[C@@H](OC(=O)c3ccccc3)C3[C@](C)(C(=O)[C@H](O)C(=C1C)C2(C)C)[C@@H](O)C[C@H]1OC[C@@]31OC(C)=O (some centres not stated),70*,0,53*,6,98*,-2,64*,.,65*,41*
